Measured values reported in ChEMBL document CHEMBL4330127, “Discovery of Novel Pyruvate Dehydrogenase Kinase 4 Inhibitors for Potential Oral Treatment of Metabolic Diseases” (J Med Chem, 2019).
The source made the active and inactive calls. No cut-off for these calls is given here.

Columns and labels:
[1] = target: [Pyruvate dehydrogenase (acetyl-transferring)] kinase isozyme 4, mitochondrial (Homo sapiens, UniProt Q16654); assay: Inhibition of PDK4 in HEK293T cells assessed as reduction in PDHE1alpha phosphorylation at Ser-300 residue by measuring phosphorylated PDHE1alpha level at 10 uM after 24 hrs by Western blot analysis; assay type: cell-based
Summary of the method: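 HEK293T cells grown in high-glucose DMEM with 10% FBS at 37 °C, 5% CO2. Medium renewed after 24 h, then cells exposed to compound for 24 h and lysed. 20 μg protein per lane Western blotted with antibodies to phospho-PDHE1α Ser232, Ser293 and Ser300 and to total PDHE1α. Band intensity quantified relative to control; triplicate.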

[2] = target: RAC-alpha serine/threonine-protein kinase (Mus musculus) (UniProt P31750); assay: Increase in AKT phosphorylation at Ser-473 residue in mouse AML-12 cells at 10 uM after 24 hrs by Western blot analysis; assay type: cell-based
Summary of the method: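 AML12 hepatocytes challenged with palmitate, then exposed to 10 μM compound or vehicle (5 mM DCA as reference) for 24 h; p-Akt read by Western blot of cell lysates.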

[3] = system: HCT-116; assay: Cell cycle arrest in human HCT116 cells assessed as accumulation at G1/G0 phase at 25 uM after 24 hrs in presence of oxaliplatin propidium iodide staining based flow cytometry (reference value: 41.3%); assay type: functional
Summary of the method: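 HCT116 and RKO cells were treated with compound alone or with oxaliplatin for 24 h before harvest. Cells were stained with propidium iodide, and DNA content was analysed by flow cytometry. Cell-cycle phase populations, including sub-G1, are given as percentages.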

[Pyruvate dehydrogenase (acetyl-transferring)] kinase isozyme 4, mitochondrial, sequence (Q16654 whole entry, looked up): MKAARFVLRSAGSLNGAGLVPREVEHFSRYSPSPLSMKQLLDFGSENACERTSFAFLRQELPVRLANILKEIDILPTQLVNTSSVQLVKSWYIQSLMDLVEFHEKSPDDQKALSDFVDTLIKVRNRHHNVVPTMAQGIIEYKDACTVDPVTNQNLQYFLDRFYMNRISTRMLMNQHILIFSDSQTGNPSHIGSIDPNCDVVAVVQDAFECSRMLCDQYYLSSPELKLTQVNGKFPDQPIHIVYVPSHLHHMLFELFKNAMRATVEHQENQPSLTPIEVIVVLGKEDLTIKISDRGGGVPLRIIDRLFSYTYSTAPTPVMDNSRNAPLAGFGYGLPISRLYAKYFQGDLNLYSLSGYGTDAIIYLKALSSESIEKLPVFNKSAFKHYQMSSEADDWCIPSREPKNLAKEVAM
RAC-alpha serine/threonine-protein kinase (Mus musculus), sequence (P31750 whole entry): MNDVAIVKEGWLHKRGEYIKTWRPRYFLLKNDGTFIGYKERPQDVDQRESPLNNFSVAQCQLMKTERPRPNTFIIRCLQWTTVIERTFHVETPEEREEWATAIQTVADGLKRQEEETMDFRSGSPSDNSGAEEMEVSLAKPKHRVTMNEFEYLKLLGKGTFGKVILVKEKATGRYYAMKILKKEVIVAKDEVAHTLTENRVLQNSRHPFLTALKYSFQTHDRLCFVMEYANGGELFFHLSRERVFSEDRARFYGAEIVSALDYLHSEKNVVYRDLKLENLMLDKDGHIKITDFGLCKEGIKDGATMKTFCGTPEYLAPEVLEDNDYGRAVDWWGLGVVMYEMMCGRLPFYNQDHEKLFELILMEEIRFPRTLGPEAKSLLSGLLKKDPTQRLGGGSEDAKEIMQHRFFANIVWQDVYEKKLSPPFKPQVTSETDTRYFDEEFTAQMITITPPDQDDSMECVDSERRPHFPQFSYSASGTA

SMILES: Cl.O=C1c2ccccc2C(=O)c2c1cccc2-c1cnn(C2CCNCC2)c1
- fold change (FC) [1]: 0.26
- Activity [2]: Active
- Activity [3]: 17.8%
